Published values pooled from the literature.
pIC50: −log10 of the molar value.
EGFR L858R/T790M: Epidermal growth factor receptor (EGFR, Homo sapiens, UniProt P00533, L858R/T790M)
BRAF: Serine/threonine-protein kinase B-raf (BRAF, Homo sapiens, UniProt P15056)
ELANE: Neutrophil elastase (ELANE, Homo sapiens, UniProt P08246)
Delta-aminolevulinic acid dehydratase C162A/K59N: Delta-aminolevulinic acid dehydratase (Homo sapiens, UniProt P13716, C162A/K59N)

| Compound | target | effect on | mode | technique | pH | notes | pIC50 |
| --- | --- | --- | --- | --- | --- | --- | --- |
| Oc1c2ccccc2c2c3c(cccc13)N=N2 | Non-receptor tyrosine-protein kinase TYK2 (TYK2, Homo sapiens, UniProt P29597) | enzyme activity | inhibitor | – | – | – | 6.36 |
| NCCCC[C@H](NC(=O)[C@@H]1CCCN1C(=O)[C@@H]1CSSC[C@H](NC(=O)CNC(=O)CNC(=O)CN)C(=O)N[C@@H](Cc2ccc(O)cc2)C(=O)N[C@@H](Cc2ccccc2)C(=O)N[C@@H](CCC(N)=O)C(=O)N[C@@H](CC(N)=O)C(=O)N1)C(=O)NCC(N)=O | Vasopressin V2 receptor (AVPR2, Homo sapiens, UniProt P30518) | ligand displacement | – | radioligand | – | cell membranes | 5.02 |
| CCCS(=O)(=O)Nc1ccc(F)c(C(=O)c2c[nH]c3ncc(-c4ccc(CNC(=O)COCC(=O)NCc5ccc(-c6cnc7[nH]cc(C(=O)c8c(F)ccc(NS(=O)(=O)CCC)c8F)c7c6)cc5)cc4)cc23)c1F | Serine/threonine-protein kinase B-raf (BRAF, Homo sapiens, UniProt P15056, V600E) | enzyme activity | inhibitor | ELISA | – | – | ~7.25 |
| COc1ccc2c(c1)OC1Oc3cc(O)c(CC=C(C)C)c(O)c3C(=O)C21O (stereo not shown) | Beta-secretase 1 (BACE1, Homo sapiens, UniProt P56817) | enzyme activity | inhibitor | – | – | – | 4.04 |
| CC(=O)N[C@H]1CSSC[C@@H](C(=O)N[C@@H](Cc2c[nH]c3ccccc23)C(N)=O)NC(=O)[C@@H](Cc2ccccc2)NC(=O)[C@H](CCCNC(=N)N)NC1=O | Melanocortin receptor 3 (MC3R, Homo sapiens, UniProt P41968) | ligand displacement | – | radioligand | – | – | 6.38 |
| C=CC(=O)Nc1cc(Nc2nccc(-c3cn(C4CC4)c4ccccc34)n2)c(OC)cc1N(C)CCN(C)C | Epidermal growth factor receptor (EGFR, Homo sapiens, UniProt P00533, G719C) | enzyme activity | inhibitor | TR-FRET | – | – | 7.76 |
| CCC(C)(O)C(=O)N1CCC(NC(=O)Nc2ccc(OC(F)(F)F)c(F)c2)CC1 (stereo not shown) | Bifunctional epoxide hydrolase 2 (Ephx2, Mus musculus, UniProt P34914) | enzyme activity | inhibitor | – | – | – | 7.89 |
| O=C(N/N=C/CN1CCCCC1)Nc1cc2c(Nc3ccc(F)c(Cl)c3)ncnc2cc1O[C@H]1CCOC1 | EGFR L858R/T790M | enzyme activity | inhibitor | – | – | – | 8.07 |
| O=C(Nc1ccc(Cl)cc1)N1CCC(n2c(=O)[nH]c3c(Br)cccc32)CC1 | SMUG1 (Homo sapiens, UniProt Q53HV7) | enzyme activity | inhibitor | – | – | – | < 4.00 |
| CN1CCN(c2ccc(Nc3ncc4cc(C#N)c(=O)n(C5CCCC5)c4n3)cc2)CC1 | Maternal embryonic leucine zipper kinase (MELK, Homo sapiens, UniProt Q14680) | enzyme activity | inhibitor | – | – | – | < 5.00 |
| CC(C)(C)n1nc(-c2ccc3nc(OC4CC4)ccc3c2)c(C(N)=O)c1N | BRAF | cell-free assay | – | – | – | – | < 5.00 |
| CCOC(=O)c1nn(C(=O)C2CC2)c2ccccc2c1=O | ELANE | enzyme activity | inhibitor | fluorescence | – | – | 6.24 |
| Oc1ccc(-c2nc(-c3ccncc3)c(-c3ccc(F)cc3)[nH]2)cc1 | BRAF | cell-free assay | inhibitor | – | – | – | 5.95 |
| NS(=O)(=O)c1cc2c(cc1C(F)(F)F)NC(Cc1ccccc1)NS2(=O)=O (stereo not shown) | Delta-aminolevulinic acid dehydratase C162A/K59N | enzyme activity | inhibitor | absorbance | pH 8 | with preincubation | 3.89 |
| O=C(Nc1ccc(-c2nc(-c3ccc(F)cc3)no2)cc1)C1CC(=O)N(Cc2cccnc2)C1 (stereo not shown) | Relaxin-3 receptor 1 (RXFP3, Homo sapiens, UniProt Q9NSD7) | cAMP | antagonist | TR-FRET | – | – | 5.57 |
| C=C(Cl)C(=O)Nc1cc(Nc2nc(N3CCOCC3)c3sccc3n2)c(OC)cc1N(C)CCN(C)C | EGFR L858R/T790M | enzyme activity | inhibitor | ELISA | – | – | 7.20 |
| Cc1ccc(COc2ccc3c(c2)NC(=C(C#N)C(=O)c2ccc(Cl)cc2Cl)NC3=O)cc1 | Cytoplasmic dynein 2 heavy chain 1 (DYNC2H1, Homo sapiens, UniProt Q8NCM8) | ATPase activity | inhibitor | – | – | – | 4.96 |
| O=Cc1cc(Br)cc(Br)c1O | Delta-aminolevulinic acid dehydratase C162A/K59N | enzyme activity | inhibitor | absorbance | pH 8 | with preincubation | 4.66 |
| Cc1cccc(C(=O)Oc2cnnc3ccc([N+](=O)[O-])cc23)c1 | ELANE | enzyme activity | inhibitor | fluorescence | – | – | 6.23 |
